ChEMBL document CHEMBL1765029, “Synthesis and biological evaluation of estradiol linked pyrrolo[2,1-c][1,4]benzodiazepine (PBD) conjugates as potential anticancer agents” (2011)
Activity calls are given as the source filed them. No cut-off for these calls is given here.

Tests used:
ZR-75-1 = assay: Cytotoxicity against human ZR-75-1 cells by sulforhodamine B method; type: functional
A549 = assay: Cytotoxicity against human A549 cells by sulforhodamine B method; type: functional
A2780 = assay: Cytotoxicity against human A2780 cells by sulforhodamine B method; type: functional
HOP-62 = assay: Cytotoxicity against human HOP62 cells by sulforhodamine B method; type: functional
KB = assay: Cytotoxicity against human KB cells by sulforhodamine B method; type: functional
SiHa = assay: Cytotoxicity against human SiHa cells by sulforhodamine B method; type: functional
[1] = Cytotoxicity against human Gurav cells by sulforhodamine B method; type: functional
MCF7 [2] = assay: Cytotoxicity against human MCF7 cells by sulforhodamine B method; type: functional
COLO 205 = assay: Cytotoxicity against human COLO205 cells by sulforhodamine B method; type: functional
[3] = Cytotoxicity against human DWD cells by sulforhodamine B method; type: functional
PC-3 = assay: Cytotoxicity against human PC3 cells by sulforhodamine B method; type: functional
MCF7 [4] = assay: Cytotoxicity against human MCF7 cells at 4 uM after 24 hrs by MTT assay; type: functional, cell-based
Summary of the method: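 MCF-7 cells seeded at 10,000 per well, incubated overnight, then treated at 4 µM for 24 h; DMSO control. Medium replaced with MTT, 2 h at 37 °C. Formazan solubilised in extraction buffer, absorbance read at 570 nm, expressed as percent viability.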

MCF7 [5] = assay: Cell cycle arrest in human MCF7 cells assessed as accumulation at G0 phase using propidium iodide staining at 4 uM after 24 hrs by flow cytometry; type: functional
Summary of the method: (§1)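 MCF-7 cells (5 × 10⁵ per 60 mm dish) grown 24 h, then exposed to 4 µM compound for a further 24 h; DMSO-treated control. Cells trypsinised, fixed in ice-cold 70% ethanol at 4 °C for 30 min, RNase-treated (1 mg/mL, 37 °C, 30 min), stained with propidium iodide/citrate/Triton X-100. DNA content read on 20,000 events by flow cytometry; percent cells per phase reported.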

MCF7 [6] = assay: Cell cycle arrest in human MCF7 cells assessed as accumulation at G1 phase using propidium iodide staining at 4 uM after 24 hrs by flow cytometry; type: functional; summary of the method: as §1
MCF7 [7] = assay: Cell cycle arrest in human MCF7 cells assessed as accumulation at S phase using propidium iodide staining at 4 uM after 24 hrs by flow cytometry; type: functional; summary of the method: as §1
MCF7 [8] = assay: Cell cycle arrest in human MCF7 cells assessed as accumulation at G2/M phase using propidium iodide staining at 4 uM after 24 hrs by flow cytometry; type: functional; summary of the method: as §1
Tubulin (Homo sapiens) = Tubulin (Homo sapiens) (UniProt P68371+Q9H4B7+P0DPH7+P68366+Q13509+Q71U36+P04350+Q3ZCM7+P07437+P68363+Q9BQE3+Q6PEY2+Q13885+Q9BVA1+Q9BUF5); assay: Inhibition of tubulin polymerization in human MCF7 cells assessed as disruption of microtubule network at 4 uM after 24 hrs by DAPI based immunofluorescence assay; type: cell-based
Summary of the method: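 MCF-7 cells on glass coverslips incubated 24 h with or without 4 µM compound. Fixed in 4% paraformaldehyde/0.02% glutaraldehyde, permeabilised in −20 °C methanol, blocked 1 h in 1% BSA/PBS. Stained with mouse anti-tubulin primary and Cy3 anti-mouse IgG secondary, nuclei with DAPI. Confocal images scored for microtubule integrity; nocodazole as reference.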

MCF7 [9] = assay: Induction of apoptosis in human MCF7 cells assessed as DNA fragmentation at 4 uM after 24 hrs by TUNEL assay relative to control; type: functional, cell-based
Summary of the method: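 MCF-7 cells treated at 4 µM for 24 h; untreated cells as control. Nuclear DNA fragmentation detected by TdT-mediated fluorescein-dUTP nick-end labelling (ApoAlert kit). Labelled cells imaged by confocal microscopy, green stain marking TUNEL-positive cells.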

MCF7 [10] = assay: Induction of apoptosis in human MCF7 cells assessed as up-regulation of Bax gene at 4 uM after 24 hrs by Western blot analysis; type: functional, cell-based
Summary of the method: (§2)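 MCF-7 cells (5 × 10⁵ per 60 mm dish) grown 24 h, then treated at 4 µM for 24 h. Lysis in ice-cold RIPA buffer with protease/phosphatase inhibitors; protein measured by Bradford. Fifty µg per lane resolved on 12% SDS-PAGE and transferred to PVDF. Blocked 2 h, primary antibody overnight at 4 °C, chemiluminescent detection; β-actin as loading control.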

MCF7 [11] = assay: Induction of apoptosis in human MCF7 cells assessed as activation of procaspase-7 at 4 uM after 24 hrs by Western blot analysis; type: functional, cell-based; summary of the method: as §2
MCF7 [12] = assay: Induction of apoptosis in human MCF7 cells assessed up-regulation of p53 protein level at 4 uM after 24 hrs by Western blot analysis; type: functional, cell-based; summary of the method: as §2
MCF7 [13] = assay: Induction of apoptosis in human MCF7 cells assessed up-regulation of p21 protein level at 4 uM after 24 hrs by Western blot analysis; type: functional, cell-based; summary of the method: as §2
MCF7 [14] = assay: Reduction in Cdk1 protein level in human MCF7 cells at 4 uM after 24 hrs by Western blot analysis; type: functional, cell-based; summary of the method: as §2
MCF7 [15] = assay: Down regulation of HDAC-1 protein in human MCF7 cells at 4 uM after 24 hrs by Western blot analysis; type: functional, cell-based; summary of the method: as §2
MCF7 [16] = assay: Down regulation of HDAC-3 protein in human MCF7 cells at 4 uM after 24 hrs by Western blot analysis; type: functional, cell-based; summary of the method: as §2
MCF7 [17] = assay: Down regulation of NF-kappa B p65 protein in human MCF7 cells at 4 uM after 24 hrs by Western blot analysis; type: functional, cell-based; summary of the method: as §2

Compound	GI50 (ZR-75-1)	GI50 (A549)	GI50 (A2780)	GI50 (HOP-62)	GI50 (KB)	GI50 (SiHa)	GI50 [1]	GI50 (MCF7 [2])	GI50 (COLO 205)	GI50 [3]	GI50 (PC-3)	Activity (MCF7 [4])	Activity (MCF7 [5])	Activity (MCF7 [6])	Activity (MCF7 [7])	Activity (MCF7 [8])	Activity (MCF7 [14])	further results
COc1cc2c(cc1OCCCN1CCN(CCCOc3ccc4c(c3)CC[C@@H]3[C@@H]4CC[C@]4(C)[C@@H](O)CC[C@@H]34)CC1)N=C[C@@H]1CCCN1C2=O	120 nM	120 nM	1300 nM	1140 nM	190 nM	130 nM	140 nM	110 nM	130 nM	120 nM	140 nM	Active	2.84%	47.9%	25.2%	24.01%	–	–
COc1cc2c(cc1OCc1cn(CCCCCOc3ccc4c(c3)CC[C@@H]3[C@@H]4CC[C@]4(C)[C@@H](O)CC[C@@H]34)nn1)N=C[C@@H]1C[C@@H](F)CN1C2=O	< 100 nM	< 100 nM	< 100 nM	110 nM	< 100 nM	110 nM	–	< 100 nM	120 nM	120 nM	< 100 nM	Active	0.82%	42.5%	25.8%	32.4%	–	inhibition (Tubulin (Homo sapiens)): Active; Activity (MCF7 [9]): Active; Activity (MCF7 [10]): Active; Activity (MCF7 [11]): Active; Activity (MCF7 [12]): Active; Activity (MCF7 [13]): Active
COc1cc2c(cc1OCCCN1CCN(CCCOc3ccc4c(c3)CC[C@@H]3[C@@H]4CC[C@]4(C)[C@@H](O)CC[C@@H]34)CC1)N=C[C@@H]1C[C@@H](F)CN1C2=O	< 100 nM	< 100 nM	< 100 nM	110 nM	120 nM	150 nM	110 nM	< 100 nM	130 nM	100 nM	< 100 nM	Active	0.87%	50.53%	24.01%	24.33%	–	–
COc1cc2c(cc1OCc1cn(CCCCCOc3ccc4c(c3)CC[C@@H]3[C@@H]4CC[C@]4(C)[C@@H](O)CC[C@@H]34)nn1)N=C[C@@H]1CC(F)(F)CN1C2=O	180 nM	170 nM	1800 nM	190 nM	190 nM	1210 nM	190 nM	110 nM	160 nM	180 nM	170 nM	Active	0.74%	55%	22.3%	21.8%	–	–
COc1cc2c(cc1OCc1cn(CCCOc3ccc4c(c3)CC[C@@H]3[C@@H]4CC[C@]4(C)[C@@H](O)CC[C@@H]34)nn1)N=C[C@@H]1C[C@@H](F)CN1C2=O	< 100 nM	< 100 nM	< 100 nM	< 100 nM	< 100 nM	< 100 nM	< 100 nM	< 100 nM	110 nM	< 100 nM	< 100 nM	Active	2%	30.76%	30.59%	36.64%	Active	inhibition (Tubulin (Homo sapiens)): Active; Activity (MCF7 [9]): Active; Activity (MCF7 [10]): Active; Activity (MCF7 [11]): Active; Activity (MCF7 [12]): Active; Activity (MCF7 [13]): Active; Activity (MCF7 [15]): Active; Activity (MCF7 [16]): Active; Activity (MCF7 [17]): Active
COc1cc2c(cc1O)N=C[C@@H]1CCCN1C2=O	–	160 nM	140 nM	150 nM	170 nM	170 nM	160 nM	170 nM	110 nM	–	200 nM	Active	8.5%	73.66%	13%	4.83%	Active	–
C[C@]12CC[C@@H]3c4ccc(O)cc4CC[C@H]3[C@@H]1CC[C@@H]2O [ESTRADIOL]	–	–	–	–	–	–	–	–	–	–	–	Active	0.83%	50%	25.26%	23.8%	Active	–
